One series concerns HeLa. Kind of series: Antiproliferation activity against human HeLa cells assessed as reduction in cell viability incubated for 72 hrs by MTT assay. Type of series: functional, cell-based. In outline:
(§1)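 MTT assay. Cells were plated overnight and exposed to a range of concentrations for 72 h. MTT was then added for 4 h and absorbance read at 570 nm. Inhibition% = [(control − compound)/(control − blank)] × 100. IC50 was fitted from the curves. Mean ± S.D. of 3–5 separate experiments. RPMI 1640 + 10% FBS; MCF10A in DMEM/F12 with 5% horse serum, EGF, hydrocortisone, insulin and cholera toxin.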

Series [1] can be described thus: Acute toxicity in Kunming mouse assessed as lethality through intragastric administration observed for 14 days. The note with it: in vivo, po. In short, it runs like this: (§2)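 Kunming mice, groups of 5 female and 5 male per dose, dosed once by gavage at graded doses; mortality recorded over 14 days as dead/treated and percent. LD50 derived by improved Karber's method: LD50 = lg^-1[xm − i(ΣP − 0.5)], xm log of maximal dose, i log ratio of neighbouring doses; 95% confidence intervals given.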

Series [2] can be described thus: Acute toxicity in Kunming mouse assessed as mortality at 5000 mg/kg, ig observed for 14 days relative to control. Type of series: organism-based. The settings on record: in vivo, po, read-out: Activity. In short, it runs like this: as §2
For series [3], the target named is T1, Protein smoothened (Homo sapiens, UniProt Q99835). Kind of series: Binding affinity to recombinant human Smo receptor assessed as maximum response at equilibrium by SPR analysis. In short, it runs like this:
(§3)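 Surface plasmon resonance with recombinant Smo protein, run in PBS at a flow rate of 2 μL/s and 4 °C. Analytes were injected at 2.5, 5 and 10 μM. The chip was regenerated with 0.5% SDS:glycine-HCl pH 2.0 (1:1). ka, kd, Rmax, KA and KD came from a global fit of the sensorgrams.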
A general note: In SPR one partner is held on a chip, and binding of the other changes the refractive index at the surface.

The test system of another series is A549. Kind of series: Antiproliferation activity against human A549 cells assessed as reduction in cell viability incubated for 72 hrs by MTT assay. Type of series: functional, cell-based. The note with it: A549, 72 h. In short, it runs like this:
as §1
On the technique in general: Tetrazolium dyes change colour on reduction, which living cells bring about.

Series [4] deals with T1, Protein smoothened. Kind of series: Binding affinity to recombinant human Smo receptor assessed as dissociation constant at equilibrium by SPR analysis.
For another series, the system named is AN3-CA. Kind of series: Antiproliferation activity against human AN3CA cells assessed as reduction in cell viability incubated for 72 hr by MTT assay. Type of series: functional, cell-based. In outline: as §1
Series [5] concerns the target T1, Protein smoothened. Kind of series: Binding affinity to recombinant human Smo receptor assessed as dissociation rate constant by SPR analysis. In short, it runs like this: as §3
In a further series the test system is MDA-MB-231. Kind of series: Antiproliferation activity against human MDA-MB-231 cells assessed as reduction in cell viability incubated for 72 hrs measured after 4 hrs by MTT assay. Type of series: functional, cell-based. In short, it runs like this:
as §1

Series [6] concerns the target T1, Protein smoothened. Kind of series: Binding affinity to recombinant human Smo receptor assessed as association constant at equilibrium by SPR analysis.
Another series relates to MCF7. Kind of series: Antiproliferation activity against human MCF7 cells assessed as reduction in cell viability incubated for 72 hrs by MTT assay. Type of series: functional, cell-based. The note with it: MCF7, 72 h. In short, it runs like this: as §1
The nature of series [7]: Inhibition of hedgehog pathway in mouse NIH/3T3 cells harboring GRE-Luc assessed as inhibition of SAG-induced Hh signaling pathway by dual luciferase reporter gene assay. Type of series: cell-based. The note with it: NIH3T3. In outline: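 NIH3T3 cells co-transfected with 8×3' Gli-BS-delta51-Luc II firefly reporter and pRL-TK Renilla plasmid; after 24 h treated with compounds plus SAG (pathway activator). Gli luciferase normalized to Renilla (dual-luciferase read-out); IC50 = concentration halving normalized signal; mean ± S.D. of 3–5 separate experiments.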
(A reporter such as luciferase makes a cellular process visible.)

In series [8] the test system is MDA-MB-468. Kind of series: Antiproliferation activity against human MDA-MB-468 cells assessed as reduction in cell viability incubated for 72 hr by MTT assay. Type of series: functional, cell-based. The settings on record: MDA-MB-468, 72 h. In short, it runs like this:
as §1

The test system of a further series is T47D. Kind of series: Antiproliferation activity against human T47D cells assessed as reduction in cell viability incubated for 72 hr by MTT assay. Type of series: functional, cell-based. In outline: as §1
Series [9] deals with T1, Protein smoothened. Kind of series: Binding affinity to recombinant human Smo receptor assessed as association rate constant by SPR analysis. In short, it runs like this: as §3
A further series relates to U-251. Kind of series: Antiproliferation activity against human U251 cells assessed as reduction in cell viability incubated for 72 hrs by MTT assay. The series is classed as functional, cell-based. The note with it: U-251, 72 h. In outline: as §1
Series [10] is described as follows: Acute toxicity in Kunming mouse assessed as mortality at 1778 mg/kg, ig observed for 14 days relative to control. Type of series: organism-based. The note with it: in vivo, po, read-out: Activity. In outline: as §2
A short description of series [11]: Acute toxicity in Kunming mouse assessed as mortality at 4000 mg/kg, ig observed for 14 days relative to control. The series is classed as organism-based. The note with it: in vivo, po, read-out: Activity. In outline: as §2
Series [12] is described as follows: Toxicity in BALB/c mouse xenografted with human MDA-MB-468 cells assessed as body weight at 80 to 100 mg/kg, ig measured every day for 21 day. Type of series: organism-based. The settings on record: in vivo, po, 504 h. In short, it runs like this:
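Female BALB/c nude mice, 6–8 weeks, given 1.0×10^7 MDA-MB-468 cells s.c. in right posterior flank; at 100 mm3 tumours, randomized into groups of five. Daily gavage at 80 or 100 mg/kg in saline with 0.1% Tween 80, or vehicle alone; body weight recorded daily, tumour volume every 2 days; sacrificed day 21.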

A further series relates to MCF-10A. Kind of series: Cytotoxicity against human MCF10A cells assessed as cell viability incubated for 72 hrs measured by MTT assay. The series is classed as cell-based. In short, it runs like this:
as §1

A short description of series [13]: Acute toxicity in Kunming mouse assessed as mortality at 1111 mg/kg, ig observed for 14 days relative to control. The series is classed as organism-based. The settings on record: in vivo, po, read-out: Activity. In short, it runs like this:
as §2

Series [14] can be described thus: Acute toxicity in Kunming mouse assessed as mortality at 2667 mg/kg, ig observed for 14 days relative to control. The series is classed as organism-based. The settings on record: in vivo, po, read-out: Activity. In outline: as §2
Series [15] is described as follows: Acute toxicity in Kunming mouse assessed as mortality at 741 mg/kg, ig observed for 14 days relative to control. The series is classed as organism-based. The settings on record: in vivo, po, read-out: Activity. In outline:
as §2

The test system of series [16] is MDA-MB-468. Kind of series: Inhibition of hedgehog pathway in human MDA-MB-468 cells assessed as decrease in Smo protein levels in cilia at 28 uM incubated for 24 hrs by immunostaining based confocal microscopic analysis. The series is classed as cell-based. In outline:
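MDA-MB-468 cells were treated at 28 μM for 24 h with or without SAG. Cilia were immunostained for acetylated α-tubulin and Smo and imaged by confocal microscopy. Comparisons were made against DMSO and against SAG alone.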

Calls of active or inactive are those of the source. No cut-off for these calls is given here.

In general, IC50 refers to the concentration that gives 50% inhibition. The LD50 is the dose expected to kill half of the subjects tested. As usually defined, the Kd is the free concentration of one partner at which half of the binding sites on the other are occupied at equilibrium, for simple one-to-one binding.

T1 sequence (Q99835 whole entry): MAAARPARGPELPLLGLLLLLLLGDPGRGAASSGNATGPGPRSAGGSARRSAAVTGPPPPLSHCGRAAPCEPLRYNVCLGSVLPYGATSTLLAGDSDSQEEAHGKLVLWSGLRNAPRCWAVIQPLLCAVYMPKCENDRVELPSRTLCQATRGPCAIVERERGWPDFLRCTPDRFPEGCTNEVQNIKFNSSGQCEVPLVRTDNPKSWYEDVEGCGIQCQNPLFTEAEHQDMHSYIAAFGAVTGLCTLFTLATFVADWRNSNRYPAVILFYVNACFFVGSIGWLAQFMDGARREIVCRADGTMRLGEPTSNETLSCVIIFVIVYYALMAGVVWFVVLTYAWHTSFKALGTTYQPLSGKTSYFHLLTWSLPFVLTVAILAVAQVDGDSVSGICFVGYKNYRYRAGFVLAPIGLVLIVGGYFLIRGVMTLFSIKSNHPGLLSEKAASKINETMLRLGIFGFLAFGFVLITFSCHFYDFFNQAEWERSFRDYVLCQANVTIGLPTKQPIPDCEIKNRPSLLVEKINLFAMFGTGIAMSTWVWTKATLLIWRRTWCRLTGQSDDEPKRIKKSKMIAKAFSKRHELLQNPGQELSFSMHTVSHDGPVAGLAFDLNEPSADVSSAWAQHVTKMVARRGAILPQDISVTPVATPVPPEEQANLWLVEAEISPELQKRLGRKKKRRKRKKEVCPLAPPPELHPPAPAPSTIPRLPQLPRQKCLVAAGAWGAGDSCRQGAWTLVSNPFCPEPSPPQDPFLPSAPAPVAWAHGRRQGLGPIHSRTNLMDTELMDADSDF

Turning to `O=C(Nc1ccc(Cl)c(-c2nnc3c(Cl)cccn23)c1)c1cccc(Cl)c1`, the IC50 in the series on HeLa was above 100 µM; in the series on A549 it was 52.7 µM; in the series on AN3-CA, 68.4 µM; with MDA-MB-231, 66.1 µM; in the series on MCF7, 71.9 µM; in series [7], 0.102 µM. Besides, the IC50 in the series on MDA-MB-468 [8] was determined as 54.8 µM; in the series with T47D, 30.2 µM; with U-251 it was 43.1 µM. For the same molecule, the LD50 at 336 h in series [1] was above 5000 mg/kg. Further, the mortality at 336 h in [2] worked out at 0%. In addition, the Rmax on Protein smoothened [3] was found to be 41.2 RU. For the same molecule, the Kd at Protein smoothened [4] was 12.1 µM. On Protein smoothened [5], the Kdiss is 1.23 ×10⁻³ /s. The KA on Protein smoothened [6] amounted to 8.21 ×10⁴ /M. In addition, the Ka on Protein smoothened [9] amounted to 101 M⁻¹ s⁻¹.

Consider `CS(=O)(=O)c1ccc(C(=O)Nc2ccc(Cl)c(-c3ccccn3)c2)c(Cl)c1` [VISMODEGIB], for which the IC50 in the series with HeLa was 61.7 µM; in the series on A549 it was above 100 µM; in the series on AN3-CA, 93 µM; in the series on MCF-10A, 89.5 µM; in the series on MDA-MB-231, above 100 µM; in the series on MCF7 it was above 100 µM. Besides, the concentration for half-maximal inhibition (IC50) in series [7] was 0.1 µM; with MDA-MB-468 [8], 79 µM; in the series with T47D, above 100 µM; with U-251 it was above 100 µM. Also, the median lethal dose (LD50) at 336 h in series [1] was determined as 2010 mg/kg. In addition, the mortality at 336 h was determined as 50% in [10]; 80% in series [11]; 30% in series [13]; 60% in series [14]; 10% in series [15]. The Rmax on Protein smoothened [3] was determined as 4.63 RU. In addition, in [12], the Activity result was “Non-Toxic”. In addition, the Kdiss on Protein smoothened [5] turned out to be 0.0174 ×10⁻³ /s. Besides, the Ka on Protein smoothened [9] was 179 M⁻¹ s⁻¹. The inhibition result with MDA-MB-468 [16] is “Active”.

Source of the values: ChEMBL document CHEMBL4622968, “Discovery of [1,2,4]triazolo[4,3-a]pyridines as potent Smoothened inhibitors targeting the Hedgehog pathway with improved antitumor activity in vivo” (Bioorg Med Chem, 2020).
